CHOP inhibitor = CHOP inhibition in unfolded protein response. CHO-K1 CHOP-promoter luciferase, tunicamycin-induced, 15-18 h. hit rate 3.8% among 220,000. inhibition, % at 10 µM;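 active means compounds that reduced the stress-induced luciferase reporter signal by more than about 70% of percent inhibition, limit read from the data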;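 further: 0% = tunicamycin plus vehicle and 100% = wells without tunicamycin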
CHOP UPR activ = activators of apoptotic arm of unfolded protein response (CHOP). CHO-CHOP luciferase reporter, UPR activation, luminescence; percent of tunicamycin response over DMSO baseline. activation, % at 10 µM. hit rate 0.34% among 330,000. AID 449763;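 active means at 10 µM dose, activation of 40% or more, normalized to positive control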;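 further: 100% = tunicamycin at 10 µg/mL and 0% = DMSO alone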
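Evaluation: % reporter activation, DMSO baseline versus tunicamycin full activation; System: CHO-CHOP luciferase reporter cell line; Input: 500 cells/well; Incubation: 6 h compound treatment, 37 °C; Measured by: Steady-Glo luciferase luminescence; Dosing: one dose, 10 µM in 0.5% DMSO; Buffer or medium: F12 medium, 10% FBS; Benchmarks: positive tunicamycin 10 µg/mL, negative DMSO alone.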
Jurkat NFkB inh = inhibitors of the PMA/ionomycin-induced NF-kB reporter in Jurkat cells; PMA/ionomycin-induced NF-kB luciferase reporter, luminescence; inhibition, % at 4 µM; hit rate 0.53% among 330,000; AID 435003; in the data active means inhibition above about 50%
697 NFkB inh = inhibitors of the PMA/ionomycin-induced NF-kB reporter in 697 B cells; hit rate 0.33% among 330,000; 697 B-cell NF-kB luciferase reporter, 16 h; inhibition, % at 4 µM; in the data active means inhibition above about 35%
UPR XBP1 act = adaptive UPR (XBP1) activation. CHO-XBP1 luciferase reporter, IRE1-XBP1 UPR activation, luminescence; percent of tunicamycin response, DMSO as zero. activation, % at 20 µM. hit rate 0.33% among 330,000. AID 463104;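 active means versus positive control, 20 µM dose yields 30% or more activation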;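 further: 100% = tunicamycin at 10 µg/mL and 0% = DMSO only wells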
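incubation = overnight seeding at 37 °C, 6 h compound treatment at 37 °C | assay system = CHO-XBP1 cells stably carrying IRE1-XBP1-driven luciferase reporter | input = 1000 cells per well | detection = luciferase luminescence | dosing = single point, 20 µM final compound, 1% DMSO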
* = called active by the depositor; . = no result given. The entries come from a sample that favours hits as a whole.

SMILES	CHOP inhibitor	CHOP UPR activ	Jurkat NFkB inh	697 NFkB inh	UPR XBP1 act
O=C(Nc1cnccn1)Nc1ccccc1F	.	5	-2	7	-2
CC1=CC(=O)c2c(O)ccc(O)c2C1=O	106*	.	.	.	.
COC(=O)c1ccc(N2CCN(S(=O)(=O)c3ccc(C)cc3)CC2)c([N+](=O)[O-])c1	75*	6	5	4	1
COC(=O)[C@H]1C[C@@H](c2ccccc2)[C@H](C)C1(C)C	.	0	6	14	-1
CCn1cc(C(=O)NCCCN(CC(C)C)CC(C)C)c(=O)c2cc(S(=O)(=O)N(C)C3CCCCC3)ccc21	.	2	27	-26	-5
CCOc1c([N+](=O)[O-])cc2c(C)c(C(=O)N3CCN(C)CC3)oc2c1OCC	.	2	-14	7	3
CC(C)(C)c1ccc(-n2ncc3c2CCCC3NC(=O)C2=NNC(=O)CC2)cc1 (centres undefined)	.	2	3	-22	-3
COc1ccc(C(=O)N/N=C/c2ccc(OC)c(COc3ccccc3)c2)cc1	.	5	-2	9	-5
Cc1ccnc(Sc2ccc([N+](=O)[O-])cn2)n1	3	-1	-32	-39	0
Cc1cc(Cl)c(S(=O)(=O)N2CCN(c3ccc(F)cc3)CC2)cc1OCC(N)=O	23	0	21	-55	-3
O=C(COC(=O)CC12CC3CC(CC(C3)C1)C2)Nc1ncc(Cl)cc1Cl	77*	2	-16	-17	-1
C=CCN(c1nc(C)c(Br)c(OC)n1)S(=O)(=O)c1ccc(C)cc1	.	-2	9	-9	0
O=C(O)c1ccc(N/N=C/c2cccc(F)c2)cc1	3	-2	-79	-185	-2
O=C(Nc1ccccc1Oc1ccccc1)c1ccc(Br)o1	86*	2	-13	-15	0
Cc1cc(C)nc(NS(=O)(=O)c2ccc(N/C=C\C(=O)c3ccc(Cl)cc3)cc2)n1	82*	-2	-13	-16	4
COc1cc(C(C[N+](=O)[O-])c2c(-c3ccccc3)cc3ccccn23)cc(OC)c1OC (centres undefined)	-37	32	9	0	-4
Cc1ccccc1/C=C\c1nc2ccccc2c(=O)[nH]1	84*	3	-62	-112	-3
CC(/C=N/NC(=O)Cn1nccc1C)=C\c1ccc(C(C)C)cc1	76*	7	1	-22	-3
CCOC(=O)[C@@H]1[C@H]2COc3ccccc3[C@H]2N2C(=O)N(c3ccccc3)C(=O)[C@]12C	.	0	3	5	-3
COCCNC(=O)c1cccc(S(=O)(=O)N2CC3(C)CC2CC(C)(C)C3)c1 (centres undefined)	.	0	-28	-18	1
CC(C)c1ccc(S(=O)(=O)Nc2ccc(SC(F)F)cc2)cc1	101*	0	-4	-19	0
COc1ccccc1Oc1ccc2c(c1)C(=O)N(c1cccc(O)c1)C2=O	90*	5	-4	-26	-2
Cc1ccc2nc(-c3ccc(NC(=O)CCS(=O)(=O)c4ccccc4)cc3)sc2c1	82*	-4	-106	-113	-3
CC(C)COc1ccc(CSCCNC(=S)Nc2ccccc2)cc1	83*	1	19	21	-1
COc1cccc(-c2cc(C(F)(F)F)n3nc(C(=O)N4CCCCC4c4cccnc4)cc3n2)c1 (centres undefined)	50	3	6	-50	17
SMILES	CHOP inhibitor	CHOP UPR activ	Jurkat NFkB inh	697 NFkB inh	UPR XBP1 act
COc1ccc(-c2cnnn2-c2ccc(NC(=O)c3ccc(S(=O)(=O)N4CCCCC4)cc3)cc2)cc1OC	78*	1	18	-14	19
O=C(Nc1ccc2ccccc2n1)Nc1ccccc1F	.	1	-57	-21	2
O=C(COC(=O)c1cc([N+](=O)[O-])ccc1N1CCOCC1)c1ccc(Br)cc1	.	1	13	-16	3
C1CCC(C(CC2CCCCN2)C2CCCCC2)CC1 (centres undefined)	99*	8	33	4	11
CCN(CC)S(=O)(=O)c1ccc(C(=O)Nc2cc(S(=O)(=O)N3CCOCC3)ccc2O)cc1	.	1	-3	-6	-2
Cc1ccc(C2OCC3(CO2)COC(c2ccc(C)cc2)OC3)cc1 (centres undefined)	80*	-2	-3	19	-2

Bioassay records deposited in PubChem by several laboratories.
